What was measured:
Klebsiella pneumoniae [1] = assay: Potentiation of meropenem-induced antibacterial activity against Klebsiella pneumoniae Ecl8 transfected with pUBYT vector expressing KPC-2 assessed as meropenem MIC measured after 18 to 24 hrs by CLSI protocol based broth microdilution assay (reference value: 16 ug/ml); assay type: functional; conditions: time hrs 18-24
Summary of the method: (§1)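 Broth microdilution in cation-adjusted Mueller–Hinton broth per CLSI, triplicate; K. pneumoniae Ecl8 carrying pUBYT with blaKPC-2 under the ISKpn7 promoter. β-Lactam serially diluted with inhibitor fixed at 4 mg per liter (diluted from 100 mM DMSO stock). Incubated at 37 °C for 18 to 24 hours; growth read as absorbance at 600 nm.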

Klebsiella pneumoniae [2] = assay: Potentiation of cefepime-induced antibacterial activity against Klebsiella pneumoniae Ecl8 transfected with pUBYT vector expressing KPC-2 assessed as cefepime MIC measured after 18 to 24 hrs by CLSI protocol based broth microdilution assay (Rvb >=256 ug/ml); assay type: functional; conditions: time hrs 18-24; summary of the method: as §1
Klebsiella pneumoniae [3] = assay: Inhibition of beta lactamase KPC-2 in Klebsiella pneumoniae assessed as apparent second order rate constant K2/K using nitrocefin as substrate
Summary of the method: (§2)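 Direct competition assays at 25 °C in 10 mM HEPES pH 7.5, 150 mM NaCl. A range of cyclic boronate concentrations was mixed with 50 μM nitrocefin, and the reaction was started by adding 1 nM KPC-2. Nitrocefin hydrolysis was followed at 486 nm (Δε 20 500 M-1 cm-1). Kiapp and k2/K were both taken from these competition data. Inhibitor stocks were 100 mM in DMSO, diluted in buffer.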

[4] = Inhibition of beta lactamase KPC-2 in Klebsiella pneumoniae assessed as apparent inhibition constant using nitrocefin as substrate measured without preincubation by Dixon plot analysis; conditions: read-out: Ki(app); summary of the method: as §2
[5] = Inhibition of beta lactamase KPC-2 in Klebsiella pneumoniae using nitrocefin as substrate preincubated for 10 mins followed by substrate addition
Summary of the method: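 KPC-2 was preincubated with cyclic boronate for 10 min in 10 mM HEPES pH 7.5, 150 mM NaCl at 25 °C. 50 μM nitrocefin was then added and initial hydrolysis rates were read at 486 nm. IC50 was derived from the inhibitor concentration dependence of these rates. Inhibitor stocks were 100 mM in DMSO, diluted in buffer.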

Klebsiella pneumoniae [6] = assay: Irreversible inhibition of beta lactamase KPC-2 in Klebsiella pneumoniae assessed as off-rate constant using nitrocefin as substrate preincubated for 30 mins followed by substrate addition
Summary of the method: (§3)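 Jump-dilution off-rate assay. 1 μM KPC-2 was preincubated with 8 μM cyclic boronate for 30 min at room temperature, then serially diluted to a final KPC-2 concentration of 500 pM. 50 μM nitrocefin was added and recovery of hydrolysis was monitored at 486 nm in 10 mM HEPES pH 7.5, 150 mM NaCl. koff and half-life were derived from the recovery.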

Klebsiella pneumoniae [7] = assay: Inhibition of beta lactamase KPC-2 in Klebsiella pneumoniae assessed as irreversible covalent complex formation by measuring half life using nitrocefin as substrate; summary of the method: as §3

| Structure (SMILES) | MIC (Klebsiella pneumoniae [1]) | MIC (Klebsiella pneumoniae [2]) | K (Klebsiella pneumoniae [3]) | Ki [4] | IC50 [5] | K (Klebsiella pneumoniae [6]) | T1/2 (Klebsiella pneumoniae [7]) |
| --- | --- | --- | --- | --- | --- | --- | --- |
| NCCN[C@H]1CC[C@H](CC(=O)N[C@H]2Cc3cccc(C(=O)O)c3OB2O)CC1 | ≤ 0.125 µg/mL | ≤ 0.125 µg/mL | 1 10^4/M/s | 1300 nM | 37 nM |  |  |
| O=C(NC1CCNCC1)[C@@H]1CC[C@@H]2CN1C(=O)N2OS(=O)(=O)O [RELEBACTAM] |  |  |  | 1200 nM |  | 0.00087 s⁻¹ |  |
| O=C(O)C[C@@H]1CC[C@H](NC(=O)Cc2cccs2)B(O)O1 [VABORBACTAM] | ≤ 0.125 µg/mL | ≤ 0.125 µg/mL | 6.7 10^2/M/s | 8500 nM | 35 nM | 0.00016 s⁻¹ | 1.2 h |

Source: ChEMBL document CHEMBL4699403, “Cyclic boronates as versatile scaffolds for KPC-2 beta-lactamase inhibition” (RSC Med Chem, 2020)
